Data published in ChEMBL document CHEMBL1649420, “Identifying chelators for metalloprotein inhibitors using a fragment-based approach” (J Med Chem, 2011).

Legend:
[1] = target: Neutrophil collagenase (Homo sapiens) (UniProt P22894); conditions: at 1 mM;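 note: recombinant human MMP8 enzyme, percent inhibition read after 30 min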
[2] = target: Stromelysin-1 (Homo sapiens) (UniProt P08254); conditions: at 1 mM;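 note: recombinant enzyme, inhibition read after a 30 min incubation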
[3] = target: T1, Polyunsaturated fatty acid 5-lipoxygenase (Homo sapiens) (UniProt P09917); test: Inhibition of human recombinant 5-lipoxygenase at 1 mM after 10 mins by fluorescence assay
T1 sequence (whole entry): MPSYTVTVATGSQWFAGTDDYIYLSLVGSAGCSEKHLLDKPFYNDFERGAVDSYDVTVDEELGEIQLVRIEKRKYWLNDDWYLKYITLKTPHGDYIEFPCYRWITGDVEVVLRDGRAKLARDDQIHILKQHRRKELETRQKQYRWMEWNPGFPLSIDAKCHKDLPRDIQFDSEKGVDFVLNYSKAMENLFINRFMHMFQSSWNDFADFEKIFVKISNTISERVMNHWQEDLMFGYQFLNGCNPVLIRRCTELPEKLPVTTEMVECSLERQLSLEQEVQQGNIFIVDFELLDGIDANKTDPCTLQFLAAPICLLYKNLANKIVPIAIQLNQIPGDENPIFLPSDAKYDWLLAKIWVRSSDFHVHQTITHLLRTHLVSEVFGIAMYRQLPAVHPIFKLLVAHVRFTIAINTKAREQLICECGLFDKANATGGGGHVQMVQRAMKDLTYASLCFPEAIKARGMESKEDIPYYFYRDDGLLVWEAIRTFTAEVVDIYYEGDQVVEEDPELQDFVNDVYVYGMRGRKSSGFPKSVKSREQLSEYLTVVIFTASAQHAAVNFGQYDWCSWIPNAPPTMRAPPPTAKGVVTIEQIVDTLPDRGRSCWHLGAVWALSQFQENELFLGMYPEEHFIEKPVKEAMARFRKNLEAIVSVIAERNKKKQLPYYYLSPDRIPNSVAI

[4] = target: T2, Tyrosinase (Agaricus bisporus) (UniProt O42713); conditions: at 1 mM;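 note: inhibition measured at 10 min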
T2 sequence (whole entry): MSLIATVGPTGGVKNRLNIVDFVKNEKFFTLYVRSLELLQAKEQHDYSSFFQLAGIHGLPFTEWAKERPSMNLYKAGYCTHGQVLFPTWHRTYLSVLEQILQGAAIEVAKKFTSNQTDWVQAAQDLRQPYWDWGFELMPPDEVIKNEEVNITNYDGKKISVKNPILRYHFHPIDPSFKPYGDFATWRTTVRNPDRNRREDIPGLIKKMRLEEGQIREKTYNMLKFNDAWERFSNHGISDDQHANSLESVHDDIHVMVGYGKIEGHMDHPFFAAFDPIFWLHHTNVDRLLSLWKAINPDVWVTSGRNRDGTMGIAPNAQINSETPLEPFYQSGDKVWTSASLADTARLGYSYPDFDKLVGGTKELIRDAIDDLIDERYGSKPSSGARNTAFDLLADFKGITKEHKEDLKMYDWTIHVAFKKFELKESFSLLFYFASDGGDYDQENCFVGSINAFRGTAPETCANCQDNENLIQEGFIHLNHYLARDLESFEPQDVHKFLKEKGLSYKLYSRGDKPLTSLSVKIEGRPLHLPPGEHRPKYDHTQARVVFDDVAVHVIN

[5] = target: T3, Interstitial collagenase (Homo sapiens) (UniProt P03956); conditions: at 1 mM;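 note: recombinant human enzyme, with inhibition measured after 30 min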
T3 sequence (whole entry): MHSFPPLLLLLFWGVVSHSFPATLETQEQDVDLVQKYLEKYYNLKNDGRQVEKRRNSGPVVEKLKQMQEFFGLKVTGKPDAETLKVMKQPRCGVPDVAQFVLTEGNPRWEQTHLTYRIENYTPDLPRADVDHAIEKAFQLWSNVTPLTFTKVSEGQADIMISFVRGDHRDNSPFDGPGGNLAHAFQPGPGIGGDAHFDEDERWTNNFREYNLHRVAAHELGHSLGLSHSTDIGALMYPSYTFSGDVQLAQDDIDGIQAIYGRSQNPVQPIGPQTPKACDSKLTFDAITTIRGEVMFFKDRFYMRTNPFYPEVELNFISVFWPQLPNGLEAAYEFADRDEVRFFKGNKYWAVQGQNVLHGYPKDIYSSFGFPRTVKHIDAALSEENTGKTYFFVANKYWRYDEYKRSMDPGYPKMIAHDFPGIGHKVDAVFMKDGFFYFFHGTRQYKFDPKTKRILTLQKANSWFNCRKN

[6] = target: T4, 72 kDa type IV collagenase (Homo sapiens, UniProt P08253); conditions: at 1 mM
Target sequence in this assay (P08253 110-660 limits assumed): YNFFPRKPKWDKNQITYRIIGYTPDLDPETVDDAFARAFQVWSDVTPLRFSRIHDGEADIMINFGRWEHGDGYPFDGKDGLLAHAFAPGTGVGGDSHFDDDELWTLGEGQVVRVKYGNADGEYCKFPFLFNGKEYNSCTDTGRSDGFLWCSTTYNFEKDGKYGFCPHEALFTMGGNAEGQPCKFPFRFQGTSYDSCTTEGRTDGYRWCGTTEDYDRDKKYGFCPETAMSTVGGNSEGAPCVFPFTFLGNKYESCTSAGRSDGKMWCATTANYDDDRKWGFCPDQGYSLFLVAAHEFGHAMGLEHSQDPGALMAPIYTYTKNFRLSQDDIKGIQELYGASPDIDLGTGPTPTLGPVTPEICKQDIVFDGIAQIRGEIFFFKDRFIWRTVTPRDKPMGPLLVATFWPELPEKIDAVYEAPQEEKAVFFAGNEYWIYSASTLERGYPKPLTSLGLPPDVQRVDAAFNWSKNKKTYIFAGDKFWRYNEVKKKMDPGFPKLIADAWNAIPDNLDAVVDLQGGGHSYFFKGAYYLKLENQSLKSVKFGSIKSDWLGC

[7] = target: T5, Nitric oxide synthase, inducible (Mus musculus) (UniProt P29477); conditions: at 1 mM;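 note: recombinant enzyme, activity read out colorimetrically after 40 min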
T5 sequence (whole entry): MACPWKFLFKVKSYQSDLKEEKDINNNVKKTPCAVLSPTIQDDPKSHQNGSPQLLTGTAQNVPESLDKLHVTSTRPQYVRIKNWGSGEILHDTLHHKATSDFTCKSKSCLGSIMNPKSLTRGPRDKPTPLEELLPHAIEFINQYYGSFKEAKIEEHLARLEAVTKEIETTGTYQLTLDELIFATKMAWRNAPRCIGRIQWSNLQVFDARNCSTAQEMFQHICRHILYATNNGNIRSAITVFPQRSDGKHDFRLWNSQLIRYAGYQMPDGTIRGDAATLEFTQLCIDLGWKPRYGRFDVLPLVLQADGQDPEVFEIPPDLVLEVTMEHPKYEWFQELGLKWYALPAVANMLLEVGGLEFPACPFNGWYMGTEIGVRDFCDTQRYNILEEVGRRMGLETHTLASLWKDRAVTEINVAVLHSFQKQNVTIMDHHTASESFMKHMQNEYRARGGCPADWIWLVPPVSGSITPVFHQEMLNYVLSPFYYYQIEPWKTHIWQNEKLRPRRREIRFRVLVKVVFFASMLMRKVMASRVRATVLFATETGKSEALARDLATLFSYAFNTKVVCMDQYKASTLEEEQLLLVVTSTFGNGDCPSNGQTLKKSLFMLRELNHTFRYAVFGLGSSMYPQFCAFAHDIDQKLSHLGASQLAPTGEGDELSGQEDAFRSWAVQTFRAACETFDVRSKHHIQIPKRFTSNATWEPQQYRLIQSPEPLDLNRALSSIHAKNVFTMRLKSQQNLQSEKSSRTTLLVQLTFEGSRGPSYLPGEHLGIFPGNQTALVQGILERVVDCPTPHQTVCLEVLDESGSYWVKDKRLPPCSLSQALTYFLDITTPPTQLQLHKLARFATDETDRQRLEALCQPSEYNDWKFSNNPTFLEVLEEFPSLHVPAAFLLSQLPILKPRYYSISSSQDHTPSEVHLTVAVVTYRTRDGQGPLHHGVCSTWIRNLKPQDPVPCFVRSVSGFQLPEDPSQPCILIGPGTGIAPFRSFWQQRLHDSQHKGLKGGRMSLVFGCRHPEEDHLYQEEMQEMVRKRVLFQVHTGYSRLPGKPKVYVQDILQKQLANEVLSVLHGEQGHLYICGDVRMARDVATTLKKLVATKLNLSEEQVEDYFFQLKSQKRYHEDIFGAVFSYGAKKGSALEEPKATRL

[8] = target: Matrix metalloproteinase-9 (Homo sapiens) (UniProt P14780); conditions: at 1 mM;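 note: recombinant human MMP9, activity read after 30 min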
[9] = target: T6, Lethal factor (Bacillus anthracis) (UniProt P15917); conditions: at 1 mM
T6 sequence (whole entry): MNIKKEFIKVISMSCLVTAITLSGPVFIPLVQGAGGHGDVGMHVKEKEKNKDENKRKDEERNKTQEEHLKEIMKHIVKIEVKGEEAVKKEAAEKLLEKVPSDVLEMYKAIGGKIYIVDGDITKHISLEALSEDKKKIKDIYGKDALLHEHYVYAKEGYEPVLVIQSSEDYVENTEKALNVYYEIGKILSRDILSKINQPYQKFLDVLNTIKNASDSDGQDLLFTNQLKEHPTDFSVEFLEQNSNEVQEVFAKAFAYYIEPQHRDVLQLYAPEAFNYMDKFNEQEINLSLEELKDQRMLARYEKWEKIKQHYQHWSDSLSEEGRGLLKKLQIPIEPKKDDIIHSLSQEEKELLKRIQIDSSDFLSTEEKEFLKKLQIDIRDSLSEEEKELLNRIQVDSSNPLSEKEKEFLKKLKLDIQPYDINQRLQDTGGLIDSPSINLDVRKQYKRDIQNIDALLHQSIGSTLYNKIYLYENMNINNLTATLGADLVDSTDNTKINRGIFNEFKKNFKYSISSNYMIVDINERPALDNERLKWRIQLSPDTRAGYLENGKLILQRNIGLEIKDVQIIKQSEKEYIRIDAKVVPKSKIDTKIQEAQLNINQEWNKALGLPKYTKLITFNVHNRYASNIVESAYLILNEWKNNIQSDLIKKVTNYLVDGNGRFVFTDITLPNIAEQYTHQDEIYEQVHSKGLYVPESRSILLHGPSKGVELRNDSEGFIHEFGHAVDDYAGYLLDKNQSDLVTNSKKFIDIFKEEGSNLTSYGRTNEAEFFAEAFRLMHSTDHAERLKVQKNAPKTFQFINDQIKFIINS

[10] = target: T4, 72 kDa type IV collagenase; test: Inhibition of human recombinant MMP2 after 30 mins
Summary of the method: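 Enzyme (1.16 U) preincubated 30 min at 37 °C with fragment in 50 mM HEPES, 10 mM CaCl2, 0.05% Brij-35, pH 7.5. Fluorogenic Mca peptide substrate (4 μM final) then added. Rate of fluorescence increase compared with no-inhibitor control (100%). Single-point 25 μM final for the 8-hydroxyquinoline sublibrary. IC50 fitted to dose-response curves from serial dilutions of DMSO stocks.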
Target sequence in this assay (P08253 whole entry): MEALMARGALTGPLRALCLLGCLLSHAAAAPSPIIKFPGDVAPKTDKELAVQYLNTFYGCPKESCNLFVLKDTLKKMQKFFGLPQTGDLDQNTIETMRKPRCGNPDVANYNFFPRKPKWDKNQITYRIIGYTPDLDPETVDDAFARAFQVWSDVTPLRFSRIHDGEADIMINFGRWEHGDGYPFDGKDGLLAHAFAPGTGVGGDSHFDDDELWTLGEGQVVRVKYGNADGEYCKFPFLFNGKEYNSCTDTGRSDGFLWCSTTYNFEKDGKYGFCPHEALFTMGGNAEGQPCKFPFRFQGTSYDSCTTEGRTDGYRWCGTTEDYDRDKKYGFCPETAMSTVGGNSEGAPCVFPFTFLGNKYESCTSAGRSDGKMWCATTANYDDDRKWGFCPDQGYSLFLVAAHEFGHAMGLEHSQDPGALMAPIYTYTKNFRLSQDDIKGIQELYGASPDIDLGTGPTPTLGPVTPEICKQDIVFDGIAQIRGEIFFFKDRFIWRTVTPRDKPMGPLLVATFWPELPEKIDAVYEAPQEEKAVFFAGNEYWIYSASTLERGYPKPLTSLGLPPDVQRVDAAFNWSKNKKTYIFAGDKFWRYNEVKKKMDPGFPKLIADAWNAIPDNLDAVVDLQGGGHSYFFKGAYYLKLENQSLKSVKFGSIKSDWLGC

Matrix metalloproteinase-9 (Homo sapiens), sequence (P14780 whole entry): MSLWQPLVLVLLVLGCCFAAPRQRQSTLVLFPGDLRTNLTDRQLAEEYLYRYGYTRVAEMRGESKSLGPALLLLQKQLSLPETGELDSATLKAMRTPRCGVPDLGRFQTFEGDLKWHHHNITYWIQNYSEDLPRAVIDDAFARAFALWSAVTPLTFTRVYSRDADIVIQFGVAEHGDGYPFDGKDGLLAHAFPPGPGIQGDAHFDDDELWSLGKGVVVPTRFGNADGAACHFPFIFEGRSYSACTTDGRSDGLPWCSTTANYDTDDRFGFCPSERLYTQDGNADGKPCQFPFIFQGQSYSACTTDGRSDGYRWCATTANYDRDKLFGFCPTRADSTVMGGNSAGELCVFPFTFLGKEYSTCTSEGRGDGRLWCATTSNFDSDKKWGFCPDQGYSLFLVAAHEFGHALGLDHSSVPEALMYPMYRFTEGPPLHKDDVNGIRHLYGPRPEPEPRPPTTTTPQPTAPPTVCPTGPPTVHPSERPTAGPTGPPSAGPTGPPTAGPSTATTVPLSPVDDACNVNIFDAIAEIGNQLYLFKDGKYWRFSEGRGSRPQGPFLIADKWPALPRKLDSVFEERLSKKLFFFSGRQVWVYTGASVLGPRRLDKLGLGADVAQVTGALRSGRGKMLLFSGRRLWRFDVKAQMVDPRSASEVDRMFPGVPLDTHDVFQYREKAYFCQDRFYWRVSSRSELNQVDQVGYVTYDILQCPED
Stromelysin-1 (Homo sapiens), sequence (P08254 100-477 limits assumed): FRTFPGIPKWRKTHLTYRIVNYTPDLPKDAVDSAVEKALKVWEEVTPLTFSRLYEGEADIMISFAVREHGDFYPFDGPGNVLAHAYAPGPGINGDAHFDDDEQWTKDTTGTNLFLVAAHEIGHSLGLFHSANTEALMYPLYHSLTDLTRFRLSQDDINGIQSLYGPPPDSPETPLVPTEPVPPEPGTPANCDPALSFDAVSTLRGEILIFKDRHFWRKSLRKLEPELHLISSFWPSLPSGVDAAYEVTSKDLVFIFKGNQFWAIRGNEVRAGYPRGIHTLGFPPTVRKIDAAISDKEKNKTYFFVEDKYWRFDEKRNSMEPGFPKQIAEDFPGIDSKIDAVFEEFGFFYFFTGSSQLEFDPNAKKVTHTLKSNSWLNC
Neutrophil collagenase (Homo sapiens), sequence (P22894 101-467 limits assumed): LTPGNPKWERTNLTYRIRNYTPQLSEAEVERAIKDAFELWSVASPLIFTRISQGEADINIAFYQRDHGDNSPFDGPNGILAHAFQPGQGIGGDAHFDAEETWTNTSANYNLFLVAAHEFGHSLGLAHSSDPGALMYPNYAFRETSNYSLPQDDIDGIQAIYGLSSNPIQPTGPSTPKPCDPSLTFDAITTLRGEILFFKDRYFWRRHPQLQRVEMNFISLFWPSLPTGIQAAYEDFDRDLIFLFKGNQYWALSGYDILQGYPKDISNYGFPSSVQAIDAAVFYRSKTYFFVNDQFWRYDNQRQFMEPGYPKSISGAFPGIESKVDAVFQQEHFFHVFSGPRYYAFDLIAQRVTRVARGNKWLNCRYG

SMILES: Cc1nc(O)cc(O)n1
- inhibition [1]: 14%
- inhibition [2]: 22%
- inhibition [3]: 62%
- inhibition [4]: 12%
- inhibition [5]: 14%
- inhibition [6]: 2%
- inhibition [7]: 1%
- inhibition [8]: 4%

SMILES: Oc1cccnc1O
- inhibition [1]: 7%
- inhibition [2]: -7%
- inhibition [3]: 90%
- inhibition [4]: -9%
- inhibition [5]: 8%
- inhibition [7]: 0%
- inhibition [8]: 21%

SMILES: O=C(O)c1c(O)cccc1O
- inhibition [1]: -5%
- inhibition [2]: -4%
- inhibition [3]: 38%
- inhibition [9]: 15%
- inhibition [4]: 95%
- inhibition [5]: 0%
- inhibition [6]: -6%
- inhibition [7]: 17%

SMILES: CC(=O)C(Cl)C(C)=O
- inhibition [1]: -7%
- inhibition [2]: -6%
- inhibition [3]: 52%
- inhibition [9]: 9%
- inhibition [4]: 86%
- inhibition [5]: 11%
- inhibition [6]: -9%
- inhibition [7]: 80%

SMILES: O=c1[nH]ccc(=S)[nH]1
- IC50 [10]: 0.121 mM

SMILES: CCC(C(C)=O)C(C)=O
- inhibition [1]: 3%
- inhibition [2]: 6%
- inhibition [3]: 62%
- inhibition [9]: 4%
- inhibition [4]: 85%
- inhibition [5]: 7%
- inhibition [7]: -1%
- inhibition [8]: 1%

SMILES: O=C(O)c1ccc[nH]1
- inhibition [2]: -8%
- inhibition [3]: 48%
- inhibition [9]: 11%
- inhibition [4]: 69%
- inhibition [5]: 8%
- inhibition [6]: 1%
- inhibition [7]: 7%

SMILES: O=C(O)c1cccc2cccnc12
- inhibition [1]: 38%
- inhibition [2]: 77%
- inhibition [3]: 23%
- inhibition [4]: -2%
- inhibition [5]: 36%
- inhibition [6]: 25%
- inhibition [7]: 11%
- inhibition [8]: 31%

SMILES: O=C(O)c1cccc(O)n1
- inhibition [1]: 20%
- inhibition [2]: 0%
- inhibition [3]: 38%
- inhibition [9]: 81%
- inhibition [4]: 95%
- inhibition [5]: 16%
- inhibition [7]: 6%
- inhibition [8]: 16%

SMILES: O=C(O)c1cccnc1C(=O)O
- inhibition [1]: 14%
- inhibition [3]: 30%
- inhibition [9]: 49%
- inhibition [4]: 98%
- inhibition [5]: 4%
- inhibition [7]: 5%
- inhibition [8]: -8%

SMILES: O=C(O)c1nc(Cl)ccc1Cl
- inhibition [1]: 18%
- inhibition [2]: 0%
- inhibition [3]: 27%
- inhibition [4]: 96%
- inhibition [5]: 12%
- inhibition [6]: 0%
- inhibition [7]: 20%
- inhibition [8]: 18%

SMILES: CC(=O)NO [ACETOHYDROXAMIC ACID]
- IC50 [10]: 15 mM
- inhibition [1]: 5%
- inhibition [2]: 5%
- inhibition [9]: 25%
- inhibition [4]: -2%
- inhibition [5]: 10%
- inhibition [6]: 4%
- inhibition [7]: 4%

SMILES: Cc1cccc(C(=O)O)n1
- inhibition [1]: 3%
- inhibition [2]: 48%
- inhibition [3]: 21%
- inhibition [9]: 47%
- inhibition [4]: 25%
- inhibition [5]: -9%
- inhibition [7]: 8%
- inhibition [8]: -6%

SMILES: Cc1ccc(C(=O)O)c(O)c1
- inhibition [1]: 16%
- inhibition [2]: -1%
- inhibition [3]: 17%
- inhibition [9]: 11%
- inhibition [4]: 97%
- inhibition [5]: 8%
- inhibition [7]: 15%
- inhibition [8]: 10%

SMILES: CC(=O)CC(C)=O
- inhibition [1]: -6%
- inhibition [2]: -4%
- inhibition [3]: 42%
- inhibition [9]: 5%
- inhibition [4]: 77%
- inhibition [5]: 10%
- inhibition [6]: -5%
- inhibition [7]: -6%

SMILES: COc1ccccc1O
- inhibition [1]: 4%
- inhibition [2]: -4%
- inhibition [3]: 60%
- inhibition [9]: 13%
- inhibition [5]: 8%
- inhibition [6]: -5%
- inhibition [7]: 13%
- inhibition [8]: -6%
